From ChEMBL document CHEMBL1629498, “The synthesis of phenylalanine-derived C5-substituted rhodanines and their activity against selected methicillin-resistant Staphylococcus aureus (MRSA) strains” (2010)
Converted amounts (≈) assume the structure as drawn.

How the values were obtained:
Assay type in all cases: functional
[1] = test system: Staphylococcus aureus; test: Antibacterial activity against methicillin resistant Staphylococcus aureus ATCC BAA-1680 by microdilution method
Outline: (§1)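 Broth microdilution MIC in cation-adjusted Mueller Hinton II broth. Compounds were made up at 2 mg/mL (starting solution) in DMF plus broth, with DMF ≤0.5% of media, then serially diluted in broth. Inoculum was a 0.5 McFarland suspension, 0.2 mL diluted into 40 mL broth and added to wells. Drug-free controls were included. MIC was the well with no turbidity versus controls; each strain was tested at least in triplicate.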

[2] = test system: Staphylococcus aureus; test: Antibacterial activity against methicillin resistant Staphylococcus aureus ATCC 700787 by microdilution method; outline: as §1
[3] = test system: Staphylococcus aureus; test: Antibacterial activity against methicillin resistant Staphylococcus aureus ATCC BAA-39 by microdilution method; outline: as §1
[4] = test system: Staphylococcus aureus; test: Antibacterial activity against methicillin resistant Staphylococcus aureus ATCC 700698 by microdilution method; outline: as §1
[5] = test system: Staphylococcus aureus; test: Antibacterial activity against methicillin resistant Staphylococcus aureus ATCC 34404 by microdilution method; outline: as §1

O=C(O)CN1C(=O)/C(=C/c2ccc(Cl)c(Cl)c2)SC1=S
MIC [1]: 125 µg/mL (≈ 359 µM)
MIC [2]: 125 µg/mL (≈ 359 µM)
MIC [3]: 125 µg/mL (≈ 359 µM)
MIC [4]: 125 µg/mL (≈ 359 µM)
MIC [5]: 125 µg/mL (≈ 359 µM)

O=C(O)CN1C(=O)/C(=C/c2cccc(Oc3ccccc3)c2)SC1=S
MIC [1]: 31.2 µg/mL (≈ 84.1 µM)
MIC [2]: 31.2 µg/mL (≈ 84.1 µM)
MIC [3]: 31.2 µg/mL (≈ 84.1 µM)
MIC [4]: 31.2 µg/mL (≈ 84.1 µM)
MIC [5]: 31.2 µg/mL (≈ 84.1 µM)

CCCC(C(=O)O)N1C(=O)/C(=C/c2ccc(Cl)cc2Cl)SC1=S (stereo not given)
MIC [1]: 15.6 µg/mL (≈ 40 µM)
MIC [2]: 15.6 µg/mL (≈ 40 µM)
MIC [3]: 15.6 µg/mL (≈ 40 µM)
MIC [4]: 15.6 µg/mL (≈ 40 µM)
MIC [5]: 15.6 µg/mL (≈ 40 µM)

CC(C)CC(C(=O)O)N1C(=O)/C(=C/c2ccc(Cl)cc2Cl)SC1=S (stereo not given)
MIC [1]: 15.6 µg/mL (≈ 38.6 µM)
MIC [2]: 15.6 µg/mL (≈ 38.6 µM)
MIC [3]: 15.6 µg/mL (≈ 38.6 µM)
MIC [4]: 15.6 µg/mL (≈ 38.6 µM)
MIC [5]: 15.6 µg/mL (≈ 38.6 µM)

CC(C(=O)O)N1C(=O)/C(=C/c2ccc(Cl)cc2Cl)SC1=S (stereo not given)
MIC [2]: 125 µg/mL (≈ 345 µM)
MIC [3]: 125 µg/mL (≈ 345 µM)
MIC [4]: 125 µg/mL (≈ 345 µM)

O=C(O)C(Cc1ccccc1)N1C(=O)/C(=C/c2ccc(Cl)cc2Cl)SC1=S (stereo not given)
MIC [1]: 15.6 µg/mL (≈ 35.6 µM)
MIC [2]: 15.6 µg/mL (≈ 35.6 µM)
MIC [3]: 15.6 µg/mL (≈ 35.6 µM)
MIC [4]: 15.6 µg/mL (≈ 35.6 µM)
MIC [5]: 15.6 µg/mL (≈ 35.6 µM)

CC(C)C(C(=O)O)N1C(=O)/C(=C/c2ccc(Cl)cc2Cl)SC1=S (stereo not given)
MIC [1]: 15.6 µg/mL (≈ 40 µM)
MIC [2]: 15.6 µg/mL (≈ 40 µM)
MIC [3]: 15.6 µg/mL (≈ 40 µM)
MIC [4]: 15.6 µg/mL (≈ 40 µM)
MIC [5]: 15.6 µg/mL (≈ 40 µM)

O=C(O)CN1C(=O)/C(=C/c2ccccc2[N+](=O)[O-])SC1=S
MIC [1]: 62.5 µg/mL (≈ 193 µM)
MIC [2]: 62.5 µg/mL (≈ 193 µM)
MIC [3]: 62.5 µg/mL (≈ 193 µM)
MIC [4]: 62.5 µg/mL (≈ 193 µM)
MIC [5]: 62.5 µg/mL (≈ 193 µM)

O=C(O)CN1C(=O)/C(=C/c2ccc([N+](=O)[O-])cc2)SC1=S
MIC [1]: 250 µg/mL (≈ 771 µM)
MIC [2]: 250 µg/mL (≈ 771 µM)
MIC [3]: 250 µg/mL (≈ 771 µM)
MIC [4]: 250 µg/mL (≈ 771 µM)
MIC [5]: 250 µg/mL (≈ 771 µM)

CC(C)C(C(=O)O)N1C(=O)/C(=C/c2cccc3ccccc23)SC1=S (stereo not given)
MIC [1]: 62.5 µg/mL (≈ 168 µM)
MIC [2]: 62.5 µg/mL (≈ 168 µM)
MIC [3]: 62.5 µg/mL (≈ 168 µM)
MIC [4]: 62.5 µg/mL (≈ 168 µM)
MIC [5]: 62.5 µg/mL (≈ 168 µM)

CC(C)C(C(=O)O)N1C(=O)/C(=C/c2ccc(F)cc2)SC1=S (stereo not given)
MIC [2]: 62.5 µg/mL (≈ 184 µM)
MIC [3]: 62.5 µg/mL (≈ 184 µM)
MIC [4]: 62.5 µg/mL (≈ 184 µM)

CC(C)C(C(=O)O)N1C(=O)/C(=C/c2ccccc2Cl)SC1=S (stereo not given)
MIC [2]: 62.5 µg/mL (≈ 176 µM)
MIC [3]: 62.5 µg/mL (≈ 176 µM)
MIC [4]: 62.5 µg/mL (≈ 176 µM)

O=C(O)CN1C(=O)/C(=C/C=C/c2ccccc2)SC1=S
MIC [1]: 250 µg/mL (≈ 819 µM)
MIC [2]: 250 µg/mL (≈ 819 µM)
MIC [3]: 250 µg/mL (≈ 819 µM)
MIC [4]: 250 µg/mL (≈ 819 µM)
MIC [5]: 250 µg/mL (≈ 819 µM)

CCSCC(C(=O)O)N1C(=O)/C(=C/c2ccc(Cl)cc2Cl)SC1=S (stereo not given)
MIC [1]: 31.2 µg/mL (≈ 74 µM)
MIC [2]: 31.2 µg/mL (≈ 74 µM)
MIC [3]: 31.2 µg/mL (≈ 74 µM)
MIC [4]: 31.2 µg/mL (≈ 74 µM)
MIC [5]: 31.2 µg/mL (≈ 74 µM)

COc1ccc(/C=C2\SC(=S)N(CC(=O)O)C2=O)cc1
MIC [1]: 250 µg/mL (≈ 808 µM)
MIC [2]: 250 µg/mL (≈ 808 µM)
MIC [3]: 250 µg/mL (≈ 808 µM)
MIC [4]: 250 µg/mL (≈ 808 µM)
MIC [5]: 200 µg/mL (≈ 646 µM)

O=C(O)CN1C(=O)/C(=C/c2ccnc3ccccc23)SC1=S
MIC [1]: 250 µg/mL (≈ 757 µM)
MIC [2]: 250 µg/mL (≈ 757 µM)
MIC [3]: 500 µg/mL (≈ 1510 µM)
MIC [4]: 500 µg/mL (≈ 1510 µM)
MIC [5]: 200 µg/mL (≈ 605 µM)

O=C(O)CN1C(=O)/C(=C/C2CCCCC2)SC1=S
MIC [1]: 31.2 µg/mL (≈ 109 µM)
MIC [2]: 31.2 µg/mL (≈ 109 µM)
MIC [3]: 31.2 µg/mL (≈ 109 µM)
MIC [4]: 31.2 µg/mL (≈ 109 µM)
MIC [5]: 31.2 µg/mL (≈ 109 µM)

O=C(O)C(Cc1ccccc1)N1C(=O)/C(=C/c2ccccc2[N+](=O)[O-])SC1=S (stereo not given)
MIC [1]: 62.5 µg/mL (≈ 151 µM)
MIC [2]: 125 µg/mL (≈ 302 µM)
MIC [3]: 62.5 µg/mL (≈ 151 µM)
MIC [4]: 62.5 µg/mL (≈ 151 µM)
MIC [5]: 125 µg/mL (≈ 302 µM)

O=C(O)C(Cc1ccccc1)N1C(=O)/C(=C/c2cccc(Oc3ccccc3)c2)SC1=S (stereo not given)
MIC [1]: 1.95 µg/mL (≈ 4.22 µM)
MIC [2]: 3.9 µg/mL (≈ 8.45 µM)
MIC [3]: 3.9 µg/mL (≈ 8.45 µM)
MIC [4]: 3.9 µg/mL (≈ 8.45 µM)
MIC [5]: 1.95 µg/mL (≈ 4.22 µM)

O=C(O)c1cn(C2CC2)c2cc(N3CCNCC3)c(F)cc2c1=O [CIPROFLOXACIN]
MIC [2]: 62.5 µg/mL (≈ 189 µM)

CC1(C)S[C@@H]2[C@H](NC(=O)Cc3ccccc3)C(=O)N2[C@H]1C(=O)O [PENICILLIN G]
MIC [1]: 62.5 µg/mL (≈ 187 µM)
MIC [2]: 31.2 µg/mL (≈ 93.5 µM)
MIC [3]: 31.2 µg/mL (≈ 93.5 µM)
MIC [4]: 15.6 µg/mL (≈ 46.7 µM)
MIC [5]: 31.2 µg/mL (≈ 93.5 µM)

CN[C@H](CC(C)C)C(=O)N[C@H]1C(=O)N[C@@H](CC(N)=O)C(=O)N[C@H]2C(=O)N[C@H]3C(=O)N[C@H](C(=O)N[C@H](C(=O)O)c4cc(O)cc(O)c4-c4cc3ccc4O)[C@H](O)c3ccc(c(Cl)c3)Oc3cc2cc(c3O[C@@H]2O[C@H](CO)[C@@H](O)[C@H](O)[C@H]2O[C@H]2C[C@](C)(N)[C@H](O)[C@H](C)O2)Oc2ccc(cc2Cl)[C@H]1O [VANCOMYCIN]
MIC [1]: ≤ 0.97 µg/mL
MIC [2]: 1.95 µg/mL (≈ 1.35 µM)
MIC [3]: ≤ 0.97 µg/mL
MIC [4]: ≤ 0.97 µg/mL
MIC [5]: ≤ 0.97 µg/mL
